System: HEK-293T
Test: Multiplex assay against HEK293T;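 on Population Tubulin-Different-Phenotype (%): share of the cells with healthy nuclei that show this phenotype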
Format: toxicity, cell-based
Conditions: human
Procedure, shortened: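 Per cents of healthy-nucleus cells form the tubulin, mitochondrial-mass and membrane-permeability phenotype values. Live cells were stained at seeding with Hoechst33342, BioTracker Green Microtubule Cytoskeleton Dye, MitoTracker Red and Annexin V Alexa Fluor 680. After compound addition they were imaged on a CQ1 microscope at 37°C and 5% CO2, and CellPathfinder machine-learning gating split them into Hoechst high-intensity objects or normal cells, normal cells into healthy, pyknosed or fragmented nuclei, and pyknosed cells into mitotic or apoptotic.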

[1] = 12 h, 1 µM, compound concentration 1 uM, replicate 1
[2] = 12 h, 1 µM, compound concentration 1 uM, replicate 2
[3] = 12 h, 10 µM, compound concentration 10 uM, replicate 1
[4] = 12 h, 10 µM, compound concentration 10 uM, replicate 2
[5] = 24 h, 1 µM, compound concentration 1 uM, replicate 1
[6] = 24 h, 1 µM, compound concentration 1 uM, replicate 2
[7] = 24 h, 10 µM, compound concentration 10 uM, replicate 1
[8] = 24 h, 10 µM, compound concentration 10 uM, replicate 2
[9] = 48 h, 1 µM, compound concentration 1 uM, replicate 1
[10] = 48 h, 1 µM, compound concentration 1 uM, replicate 2
[11] = 48 h, 10 µM, compound concentration 10 uM, replicate 1
[12] = 48 h, 10 µM, compound concentration 10 uM, replicate 2

CC(/C=C1\SC(=S)N(CCCC(=O)Nc2ccc(C(=O)O)c(O)c2)C1=O)=C\c1ccccc1
Population Apoptotic (%) [1]: 38% | Population Fragmented Nuclei (%) [1]: 11% | Population Healthy Nuclei (%) [1]: 34% | Population Hoechst High Intensity Objects (%) [1]: 9% | Population Membrane Permeable-Phenotype (%) [1]: 3% | Population Mitochondria Different-Phenotype (%) [1]: 68% | Population Mitotic Cells (%) [1]: 61% | Population Normal (%) [1]: 90% | Population Pyknosed Nuclei (%) [1]: 53% | Population Tubulin-Different-Phenotype (%) [1]: 34% | Total Cell Count [1]: 251 | Population Apoptotic (%) [2]: 5% | Population Fragmented Nuclei (%) [2]: 2% | Population Healthy Nuclei (%) [2]: 44% | Population Hoechst High Intensity Objects (%) [2]: 2% | Population Membrane Permeable-Phenotype (%) [2]: 9% | Population Mitochondria Different-Phenotype (%) [2]: 20% | Population Mitotic Cells (%) [2]: 94% | Population Normal (%) [2]: 97% | Population Pyknosed Nuclei (%) [2]: 52% | Population Tubulin-Different-Phenotype (%) [2]: 21% | Total Cell Count [2]: 242 | Population Apoptotic (%) [3]: 40% | Population Fragmented Nuclei (%) [3]: 10% | Population Healthy Nuclei (%) [3]: 35% | Population Hoechst High Intensity Objects (%) [3]: 13% | Population Membrane Permeable-Phenotype (%) [3]: 6% | Population Mitochondria Different-Phenotype (%) [3]: 65% | Population Mitotic Cells (%) [3]: 59% | Population Normal (%) [3]: 86% | Population Pyknosed Nuclei (%) [3]: 54% | Population Tubulin-Different-Phenotype (%) [3]: 34% | Total Cell Count [3]: 255 | Population Apoptotic (%) [4]: 8% | Population Fragmented Nuclei (%) [4]: 5% | Population Healthy Nuclei (%) [4]: 50% | Population Hoechst High Intensity Objects (%) [4]: 1% | Population Membrane Permeable-Phenotype (%) [4]: 5% | Population Mitochondria Different-Phenotype (%) [4]: 5% | Population Mitotic Cells (%) [4]: 91% | Population Normal (%) [4]: 98% | Population Pyknosed Nuclei (%) [4]: 43% | Population Tubulin-Different-Phenotype (%) [4]: 8% | Total Cell Count [4]: 269 | Population Apoptotic (%) [5]: 41% | Population Fragmented Nuclei (%) [5]: 13% | Population Healthy Nuclei (%) [5]: 41% | Population Hoechst High Intensity Objects (%) [5]: 13% | Population Membrane Permeable-Phenotype (%) [5]: 1% | Population Mitochondria Different-Phenotype (%) [5]: 53% | Population Mitotic Cells (%) [5]: 58% | Population Normal (%) [5]: 86% | Population Pyknosed Nuclei (%) [5]: 45% | Population Tubulin-Different-Phenotype (%) [5]: 26% | Total Cell Count [5]: 263 | Population Apoptotic (%) [6]: 16% | Population Fragmented Nuclei (%) [6]: 5% | Population Healthy Nuclei (%) [6]: 62% | Population Hoechst High Intensity Objects (%) [6]: 1% | Population Membrane Permeable-Phenotype (%) [6]: 13% | Population Mitochondria Different-Phenotype (%) [6]: 10% | Population Mitotic Cells (%) [6]: 84% | Population Normal (%) [6]: 98% | Population Pyknosed Nuclei (%) [6]: 32% | Population Tubulin-Different-Phenotype (%) [6]: 30% | Total Cell Count [6]: 315 | Population Apoptotic (%) [7]: 41% | Population Fragmented Nuclei (%) [7]: 11% | Population Healthy Nuclei (%) [7]: 38% | Population Hoechst High Intensity Objects (%) [7]: 16% | Population Membrane Permeable-Phenotype (%) [7]: 2% | Population Mitochondria Different-Phenotype (%) [7]: 60% | Population Mitotic Cells (%) [7]: 58% | Population Normal (%) [7]: 83% | Population Pyknosed Nuclei (%) [7]: 49% | Population Tubulin-Different-Phenotype (%) [7]: 50% | Total Cell Count [7]: 261 | Population Apoptotic (%) [8]: 7% | Population Fragmented Nuclei (%) [8]: 2% | Population Healthy Nuclei (%) [8]: 72% | Population Hoechst High Intensity Objects (%) [8]: 1% | Population Membrane Permeable-Phenotype (%) [8]: 13% | Population Mitochondria Different-Phenotype (%) [8]: 5% | Population Mitotic Cells (%) [8]: 92% | Population Normal (%) [8]: 98% | Population Pyknosed Nuclei (%) [8]: 24% | Population Tubulin-Different-Phenotype (%) [8]: 23% | Total Cell Count [8]: 356 | Population Apoptotic (%) [9]: 31% | Population Fragmented Nuclei (%) [9]: 19% | Population Healthy Nuclei (%) [9]: 40% | Population Hoechst High Intensity Objects (%) [9]: 10% | Population Membrane Permeable-Phenotype (%) [9]: 4% | Population Mitochondria Different-Phenotype (%) [9]: 24% | Population Mitotic Cells (%) [9]: 68% | Population Normal (%) [9]: 89% | Population Pyknosed Nuclei (%) [9]: 40% | Population Tubulin-Different-Phenotype (%) [9]: 26% | Total Cell Count [9]: 330 | Population Apoptotic (%) [10]: 3% | Population Fragmented Nuclei (%) [10]: 4% | Population Healthy Nuclei (%) [10]: 83% | Population Hoechst High Intensity Objects (%) [10]: 3% | Population Membrane Permeable-Phenotype (%) [10]: 9% | Population Mitochondria Different-Phenotype (%) [10]: 3% | Population Mitotic Cells (%) [10]: 96% | Population Normal (%) [10]: 96% | Population Pyknosed Nuclei (%) [10]: 11% | Total Cell Count [10]: 570 | Population Apoptotic (%) [11]: 49% | Population Fragmented Nuclei (%) [11]: 17% | Population Healthy Nuclei (%) [11]: 44% | Population Hoechst High Intensity Objects (%) [11]: 12% | Population Membrane Permeable-Phenotype (%) [11]: 2% | Population Mitochondria Different-Phenotype (%) [11]: 26% | Population Mitotic Cells (%) [11]: 50% | Population Normal (%) [11]: 87% | Population Pyknosed Nuclei (%) [11]: 37% | Population Tubulin-Different-Phenotype (%) [11]: 29% | Total Cell Count [11]: 339 | Population Apoptotic (%) [12]: 12% | Population Fragmented Nuclei (%) [12]: 7% | Population Healthy Nuclei (%) [12]: 86% | Population Hoechst High Intensity Objects (%) [12]: 3% | Population Membrane Permeable-Phenotype (%) [12]: 9% | Population Mitochondria Different-Phenotype (%) [12]: 3% | Population Mitotic Cells (%) [12]: 87% | Population Normal (%) [12]: 96% | Population Pyknosed Nuclei (%) [12]: 6% | Population Tubulin-Different-Phenotype (%) [12]: 16% | Total Cell Count [12]: 675

— ChEMBL document CHEMBL4689842, “EUbOPEN Chemogenomics Library wave 1” (2021)
